In ChEMBL document CHEMBL3286105, “Design, synthesis and antifungal activity of novel triazole derivatives containing substituted 1,2,3-triazole-piperdine side chains” (2014):
Values after ≈ are worked out from the molar mass of the structure shown.

Columns and labels:
Format in all cases: functional
Nannizzia gypsea = test: Antifungal activity against Microsporum gypseum assessed as growth inhibition by serial dilution method
Summary of the method: (§1)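 Compounds were dissolved in DMSO and diluted in growth medium. Incubation was at 28 °C. MIC was the lowest concentration with turbidity at the 80% inhibition threshold relative to the drug-free growth control.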

Candida parapsilosis = test: Antifungal activity against Candida parapsilosis assessed as growth inhibition after 24 hrs by serial dilution method; settings: Lodderomyces parapsilosis
Summary of the method: (§2)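 Candida strains were ATCC or clinical isolates. Compounds were dissolved in DMSO and serially diluted in growth medium. Plates were incubated at 35 °C and read at 24 h. MIC was the lowest concentration giving turbidity at […]80% inhibition relative to the growth control.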

Nakaseomyces glabratus = test: Antifungal activity against Candida glabrata assessed as growth inhibition after 24 hrs by serial dilution method; summary of the method: as §2
Cryptococcus neoformans = test: Antifungal activity against Cryptococcus neoformans assessed as growth inhibition after 72 hrs by serial dilution method
Summary of the method: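 Compounds were taken up in DMSO and diluted in growth medium. Incubation was at 35 °C with MIC read at 72 h. MIC was the lowest concentration at which turbidity reached the 80% inhibition cutoff against the untreated growth control.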

Candida albicans = test: Antifungal activity against Candida albicans assessed as growth inhibition after 24 hrs by serial dilution method; summary of the method: as §2
Aspergillus fumigatus = test: Antifungal activity against Aspergillus fumigatus assessed as growth inhibition after 7 days by serial dilution method; settings: 168 h
Trichophyton rubrum = test: Antifungal activity against Trichophyton rubrum assessed as growth inhibition by serial dilution method; summary of the method: as §1

Row | SMILES | MIC80 (Nannizzia gypsea) [µg/mL] | MIC80 (Candida parapsilosis) [µg/mL] | MIC80 (Nakaseomyces glabratus) [µg/mL] | MIC80 (Cryptococcus neoformans) [µg/mL] | MIC80 (Candida albicans) [µg/mL] | MIC80 (Aspergillus fumigatus) [µg/mL] | MIC80 (Trichophyton rubrum) [µg/mL]
1 | CCc1cn(C2CCN(CC(O)(Cn3cncn3)c3ccc(F)cc3F)CC2)nn1 (configuration not stated) | 8 (≈ 19.2 µM) | 1 (≈ 2.4 µM) | 0.5 (≈ 1.2 µM) | 1 (≈ 2.4 µM) | 0.125 (≈ 0.299 µM) | 64 (≈ 153 µM) | 1 (≈ 2.4 µM)
2 | CCCc1cn(C2CCN(CC(O)(Cn3cncn3)c3ccc(F)cc3F)CC2)nn1 (configuration not stated) | 4 (≈ 9.27 µM) | 1 (≈ 2.32 µM) | 0.25 (≈ 0.579 µM) | 0.5 (≈ 1.16 µM) | 0.125 (≈ 0.29 µM) | 16 (≈ 37.1 µM) | 1 (≈ 2.32 µM)
3 | OC(CN1CCC(n2cc(C3CC3)nn2)CC1)(Cn1cncn1)c1ccc(F)cc1F (configuration not stated) | 8 (≈ 18.6 µM) | 1 (≈ 2.33 µM) | 0.25 (≈ 0.582 µM) | 1 (≈ 2.33 µM) | 0.125 (≈ 0.291 µM) | 64 (≈ 149 µM) | 2 (≈ 4.66 µM)
4 | OC(CN1CCC(n2cc(C3CCCC3)nn2)CC1)(Cn1cncn1)c1ccc(F)cc1F (configuration not stated) | 64 (≈ 140 µM) | 8 (≈ 17.5 µM) | 4 (≈ 8.74 µM) | 8 (≈ 17.5 µM) | 0.5 (≈ 1.09 µM) | > 64 | 16 (≈ 35 µM)
5 | COCc1cn(C2CCN(CC(O)(Cn3cncn3)c3ccc(F)cc3F)CC2)nn1 (configuration not stated) | 2 (≈ 4.61 µM) | 0.5 (≈ 1.15 µM) | 0.25 (≈ 0.577 µM) | 0.25 (≈ 0.577 µM) | 0.125 (≈ 0.288 µM) | 16 (≈ 36.9 µM) | 0.5 (≈ 1.15 µM)
6 | OCc1cn(C2CCN(CC(O)(Cn3cncn3)c3ccc(F)cc3F)CC2)nn1 (configuration not stated) | > 64 | > 64 | 32 (≈ 76.3 µM) | 64 (≈ 153 µM) | 8 (≈ 19.1 µM) | > 64 | > 64
7 | CC(O)c1cn(C2CCN(CC(O)(Cn3cncn3)c3ccc(F)cc3F)CC2)nn1 (configuration not stated) | > 64 | > 64 | 16 (≈ 36.9 µM) | 64 (≈ 148 µM) | 8 (≈ 18.5 µM) | > 64 | > 64
8 | OCCc1cn(C2CCN(CC(O)(Cn3cncn3)c3ccc(F)cc3F)CC2)nn1 (configuration not stated) | > 64 | > 64 | 16 (≈ 36.9 µM) | > 64 | 4 (≈ 9.23 µM) | > 64 | > 64
9 | OCCCc1cn(C2CCN(CC(O)(Cn3cncn3)c3ccc(F)cc3F)CC2)nn1 (configuration not stated) | > 64 | > 64 | 16 (≈ 35.8 µM) | > 64 | 8 (≈ 17.9 µM) | > 64 | > 64
10 | OCCCCc1cn(C2CCN(CC(O)(Cn3cncn3)c3ccc(F)cc3F)CC2)nn1 (configuration not stated) | > 64 | 32 (≈ 69.3 µM) | 8 (≈ 17.3 µM) | 32 (≈ 69.3 µM) | 4 (≈ 8.67 µM) | > 64 | 64 (≈ 139 µM)
11 | OC(c1ccccc1)c1cn(C2CCN(CC(O)(Cn3cncn3)c3ccc(F)cc3F)CC2)nn1 (configuration not stated) | > 64 | 8 (≈ 16.1 µM) | 8 (≈ 16.1 µM) | 32 (≈ 64.6 µM) | 2 (≈ 4.04 µM) | 16 (≈ 32.3 µM) | 32 (≈ 64.6 µM)
12 | OC(CN1CCC(n2cc(Cc3ccccc3)nn2)CC1)(Cn1cncn1)c1ccc(F)cc1F (configuration not stated) | 4 (≈ 8.34 µM) | 1 (≈ 2.09 µM) | 1 (≈ 2.09 µM) | 0.5 (≈ 1.04 µM) | 0.125 (≈ 0.261 µM) | 32 (≈ 66.7 µM) | 1 (≈ 2.09 µM)
13 | COC(=O)CCCc1cn(C2CCN(CC(O)(Cn3cncn3)c3ccc(F)cc3F)CC2)nn1 (configuration not stated) | 8 (≈ 16.3 µM) | 4 (≈ 8.17 µM) | 2 (≈ 4.09 µM) | 4 (≈ 8.17 µM) | 0.25 (≈ 0.511 µM) | 64 (≈ 131 µM) | 4 (≈ 8.17 µM)
14 | O=C(O)CCCc1cn(C2CCN(CC(O)(Cn3cncn3)c3ccc(F)cc3F)CC2)nn1 (configuration not stated) | 32 (≈ 67.3 µM) | 8 (≈ 16.8 µM) | 4 (≈ 8.41 µM) | 4 (≈ 8.41 µM) | 0.5 (≈ 1.05 µM) | > 64 | 4 (≈ 8.41 µM)
15 | CCOC(=O)c1cn(C2CCN(CC(O)(Cn3cncn3)c3ccc(F)cc3F)CC2)nn1 (configuration not stated) | > 64 | > 64 | 32 (≈ 69.3 µM) | > 64 | 8 (≈ 17.3 µM) | > 64 | > 64
16 | O=C(O)c1cn(C2CCN(CC(O)(Cn3cncn3)c3ccc(F)cc3F)CC2)nn1 (configuration not stated) | > 64 | 64 (≈ 148 µM) | 8 (≈ 18.5 µM) | 16 (≈ 36.9 µM) | 4 (≈ 9.23 µM) | > 64 | > 64
17 | OC(CN1CCC(n2cc(-c3ccccc3)nn2)CC1)(Cn1cncn1)c1ccc(F)cc1F (configuration not stated) | 4 (≈ 8.59 µM) | 1 (≈ 2.15 µM) | 1 (≈ 2.15 µM) | 0.25 (≈ 0.537 µM) | 0.125 (≈ 0.269 µM) | > 64 | 0.5 (≈ 1.07 µM)
18 | OC(CN1CCC(n2cc(-c3cccnc3)nn2)CC1)(Cn1cncn1)c1ccc(F)cc1F (configuration not stated) | 16 (≈ 34.3 µM) | 1 (≈ 2.14 µM) | 1 (≈ 2.14 µM) | 0.125 (≈ 0.268 µM) | 0.125 (≈ 0.268 µM) | 64 (≈ 137 µM) | 4 (≈ 8.57 µM)
19 | OC(CN1CCC(n2cc(-c3ccc(Br)cc3)nn2)CC1)(Cn1cncn1)c1ccc(F)cc1F (configuration not stated) | 2 (≈ 3.67 µM) | 1 (≈ 1.84 µM) | 0.5 (≈ 0.918 µM) | 0.125 (≈ 0.23 µM) | 0.125 (≈ 0.23 µM) | > 64 | 0.25 (≈ 0.459 µM)
20 | CC(=O)c1ccc(-c2cn(C3CCN(CC(O)(Cn4cncn4)c4ccc(F)cc4F)CC3)nn2)cc1 (configuration not stated) | 2 (≈ 3.94 µM) | 0.5 (≈ 0.985 µM) | 0.5 (≈ 0.985 µM) | 0.125 (≈ 0.246 µM) | 0.0625 (≈ 0.123 µM) | 64 (≈ 126 µM) | 1 (≈ 1.97 µM)
21 | CN(C)c1ccc(-c2cn(C3CCN(CC(O)(Cn4cncn4)c4ccc(F)cc4F)CC3)nn2)cc1 (configuration not stated) | 4 (≈ 7.87 µM) | 2 (≈ 3.93 µM) | 2 (≈ 3.93 µM) | 1 (≈ 1.97 µM) | 0.25 (≈ 0.492 µM) | 8 (≈ 15.7 µM) | 2 (≈ 3.93 µM)
22 | OC(CN1CCC(n2cc(-c3ccc(OC(F)(F)F)cc3)nn2)CC1)(Cn1cncn1)c1ccc(F)cc1F (configuration not stated) | 4 (≈ 7.28 µM) | 2 (≈ 3.64 µM) | 0.5 (≈ 0.91 µM) | 0.125 (≈ 0.227 µM) | 0.0125 (≈ 0.0227 µM) | 8 (≈ 14.6 µM) | 0.5 (≈ 0.91 µM)
23 | COc1cccc(-c2cn(C3CCN(CC(O)(Cn4cncn4)c4ccc(F)cc4F)CC3)nn2)c1 (configuration not stated) | 32 (≈ 64.6 µM) | 4 (≈ 8.07 µM) | 2 (≈ 4.04 µM) | 0.125 (≈ 0.252 µM) | 0.125 (≈ 0.252 µM) | > 64 | 4 (≈ 8.07 µM)
24 | Cc1ccccc1-c1cn(C2CCN(CC(O)(Cn3cncn3)c3ccc(F)cc3F)CC2)nn1 (configuration not stated) | 64 (≈ 133 µM) | 0.5 (≈ 1.04 µM) | 0.5 (≈ 1.04 µM) | 0.25 (≈ 0.521 µM) | 0.125 (≈ 0.261 µM) | > 64 | 0.5 (≈ 1.04 µM)
25 | OC(Cn1cncn1)(Cn1cncn1)c1ccc(F)cc1F [FLUCONAZOLE] | 32 (≈ 104 µM) | 2 (≈ 6.53 µM) | 1 (≈ 3.27 µM) | 1 (≈ 3.27 µM) | 0.25 (≈ 0.816 µM) | > 64 | 8 (≈ 26.1 µM)
26 | CCC(C)n1ncn(-c2ccc(N3CCN(c4ccc(OCC5COC(Cn6cncn6)(c6ccc(Cl)cc6Cl)O5)cc4)CC3)cc2)c1=O (configuration not stated) [ITRACONAZOLE] | 2 (≈ 2.83 µM) | 4 (≈ 5.67 µM) | 1 (≈ 1.42 µM) | 2 (≈ 2.83 µM) | 1 (≈ 1.42 µM) | 1 (≈ 1.42 µM) | 0.5 (≈ 0.709 µM)
